From PubChem BioAssay
Most compounds without a hit are left out; they make up all but 9.6% or so of the library.
TNAP inh no acc: human TNAP enzyme inhibitors, primary screen, biochemical, luminescent, no phosphate acceptor, uHTS; AID 1012, 2008; purified TNAP, CDP-star luminescence, 30 min; hit rate 0.26% among 200,000; Alkaline phosphatase, tissue-nonspecific isozyme (Homo sapiens), P05186; inhibition, % at 20 µM;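 active means tissue-nonspecific alkaline phosphatase inhibition above about 50% at 20 µM in the single-dose screen, limit read from the data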;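 further: 0% = DMSO negative control and 100% = EDTA positive control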
Target sequence (P05186 whole entry, looked up): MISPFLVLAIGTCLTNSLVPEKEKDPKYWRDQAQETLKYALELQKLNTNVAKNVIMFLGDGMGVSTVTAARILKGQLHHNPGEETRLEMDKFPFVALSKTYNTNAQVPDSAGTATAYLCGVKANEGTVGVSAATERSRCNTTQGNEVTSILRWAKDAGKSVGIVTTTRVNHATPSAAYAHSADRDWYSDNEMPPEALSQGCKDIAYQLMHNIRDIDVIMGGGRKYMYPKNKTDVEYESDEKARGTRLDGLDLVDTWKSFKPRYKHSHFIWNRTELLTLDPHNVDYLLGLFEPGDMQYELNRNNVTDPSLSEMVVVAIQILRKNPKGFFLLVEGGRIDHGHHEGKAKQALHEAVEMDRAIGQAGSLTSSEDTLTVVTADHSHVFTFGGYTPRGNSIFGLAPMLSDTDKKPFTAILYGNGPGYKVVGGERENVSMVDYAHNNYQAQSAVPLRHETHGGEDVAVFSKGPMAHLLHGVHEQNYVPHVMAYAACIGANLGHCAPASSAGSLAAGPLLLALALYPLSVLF
TNAP act hi DEA: TNAP activators at high phosphate acceptor level, primary screen, biochemical, luminescence, uHTS. activation factor at 20 µM. 200,000 tested, under 10 active. purified TNAP, CDP-star luminescence, 1 M DEA, 30 min; stronger effect = higher value; 0 = EDTA background, 1 = DMSO-only activity. Alkaline phosphatase, tissue-nonspecific isozyme (Homo sapiens), P05186;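 active means activation factor at least 2 at 20 µM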
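Test system – human TNAP · Doses – 20 µM single point · Incubation – 30 min, room temperature · Signal – luminescent substrate turnover signal · Read-out basis – activation factor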
HCT116 PTEN-null: growth suppression of PTEN-null HCT116, primary screen, cell-based, CellTiter-Glo; hit rate 1.2% among 140,000; HCT116 PTEN-null viability, 60 h; stronger effect = lower value; viability, % at 10 µM; AID 827, 2007;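 active means viability at or below a set limit, 4 SD under the median of all tested compounds, cut at about 3.7% in these data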;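 further: PTEN knockout HCT116 line with beta catenin targeted HCT116 as companion control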
HCT116 bCat-KO: primary screen for growth suppressors in beta-catenin knockout HCT116 cells (colon tumor, human). viability, % at 10 µM. HCT116 beta-catenin knockout viability, CellTiter-Glo, 60 h; stronger effect = lower value. hit rate 1.5% among 140,000;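 active means viability at or under a set limit, the compound median less 4 SD, cut at about 6% in these data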;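 further: 0% = Hyamine 1622 control at 20 µM and 100% = untreated cell control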
TNAP inh hi DEA: human TNAP enzyme inhibitors, primary screen, biochemical, luminescent, high phosphate acceptor level, uHTS; Alkaline phosphatase, tissue-nonspecific isozyme (Homo sapiens), P05186; purified TNAP, CDP-star luminescence, 1 M DEA; inhibition, % at 20 µM; hit rate 0.03% among 200,000;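 active means over 50% inhibition of tissue-nonspecific alkaline phosphatase at 20 µM in the single-dose screen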;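 further: plate controls were DMSO wells for no effect and EDTA-quenched wells as full inhibition for full effect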
L major viab: Leishmania major promastigote growth inhibition, primary screen; Leishmania major promastigotes, resazurin fluorescence viability; hit rate 9% among 200,000; AID 1063, 2008; inhibition, % at 10 µM; in the data active means inhibition above about 50%;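 further: promastigotes grown with compound for 44 hours at 28 °C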
* hit, by the source's call.

Screening Cc1cccc(-n2c(C)cc(/C=N/NC(=O)c3cccc([N+](=O)[O-])c3C)c2C)c1 returned TNAP inh no acc -4, TNAP act hi DEA 1, HCT116 PTEN-null 91, HCT116 bCat-KO 83, TNAP inh hi DEA -3 and L major viab 64*.
Screening COc1ccc(N(CCC#N)S(=O)(=O)c2cccc3nsnc23)cc1 returned TNAP inh no acc -9, TNAP act hi DEA 1, HCT116 PTEN-null 88, HCT116 bCat-KO 93, TNAP inh hi DEA -2 and L major viab -2.
For Cc1cccc2c1N(CCOc1ccccc1Cl)C(=O)C2=O the results were TNAP inh no acc -1, TNAP act hi DEA 1, HCT116 PTEN-null 17, HCT116 bCat-KO 17, TNAP inh hi DEA 2 and L major viab 67*.
Cc1cc(C)c2nc(NNC(=O)c3ccc(S(=O)(=O)N4CC(C)CC(C)C4)cc3)sc2c1 (stereo unspecified) was read as TNAP inh no acc -8, TNAP act hi DEA 0.9, HCT116 PTEN-null 12, HCT116 bCat-KO 9, TNAP inh hi DEA 5 and L major viab 99*.
For CCc1c(C)nc(Nc2nc(C)c3ccc(OC)cc3n2)[nH]c1=O the results were TNAP inh no acc -134, TNAP act hi DEA 1, HCT116 PTEN-null 64, HCT116 bCat-KO 46, TNAP inh hi DEA -3 and L major viab 94*.
For Nc1c(S(=O)(=O)c2ccccc2)c2nc3ccccc3nc2n1C1CC1 the results were TNAP inh no acc -13, TNAP act hi DEA 1, TNAP inh hi DEA -5 and L major viab 20.
Screening COc1ccc(C(=O)Nc2ccc(-c3ccc(C)o3)cc2)cc1S(=O)(=O)N1CCOCC1 returned TNAP inh no acc -10, TNAP act hi DEA 1, HCT116 PTEN-null 11, HCT116 bCat-KO 5.7*, TNAP inh hi DEA -3 and L major viab -4.
For O=C(/C=C/c1ccc(S(=O)(=O)NCc2ccco2)cc1)N1CCN(c2ccccc2)CC1 the results were TNAP inh no acc -2, TNAP act hi DEA 1.1, TNAP inh hi DEA -6 and L major viab 12.
Screening CCC(C)NC(=O)CSc1nnc(-c2c[nH]c3ccccc23)o1 (stereo unspecified) returned TNAP inh no acc 0, TNAP act hi DEA 1, TNAP inh hi DEA -4 and L major viab -14.
Screening O=C(CCl)Nc1ccccc1Sc1ccccc1 returned TNAP inh no acc 33, TNAP act hi DEA 1, HCT116 PTEN-null 41, HCT116 bCat-KO 42, TNAP inh hi DEA 1 and L major viab 54*.
COCCn1c(SCC(=O)Nc2ccccc2C)nc2c(oc3ccccc32)c1=O was read as TNAP inh no acc -7, TNAP act hi DEA 1.1, HCT116 PTEN-null 97, HCT116 bCat-KO 94, TNAP inh hi DEA -8 and L major viab 0.
Screening CCOc1ccc2nc(SCC(=O)N3c4ccccc4Sc4ccccc43)c(C#N)cc2c1 returned TNAP inh no acc -10, TNAP act hi DEA 1.1, HCT116 PTEN-null 95, HCT116 bCat-KO 83, TNAP inh hi DEA -8 and L major viab 62*.
For CC1(C)CC(O)(CCNCc2ccc3c(c2)OCO3)CCO1 (stereo unspecified) the results were TNAP inh no acc -9, TNAP act hi DEA 1.1, HCT116 PTEN-null 101, HCT116 bCat-KO 103, TNAP inh hi DEA -6 and L major viab 83*.
For CC(=O)Nc1ccccc1-c1nc2ccc(C(=O)N3CCN(c4cc(C)ccc4C)CC3)cc2[nH]c1=O the results were TNAP inh no acc 0, TNAP act hi DEA 1, HCT116 PTEN-null 77, HCT116 bCat-KO 82, TNAP inh hi DEA 0 and L major viab 56*.
NS(=O)(=O)c1ccc(CCNC(=O)CSc2nnc3ccccn23)cc1 was read as TNAP inh no acc -9, TNAP act hi DEA 1, TNAP inh hi DEA 0 and L major viab -9.
`O=c1c2c(nc3cc(-c4ccc(Br)cc4)[nH]n13)CCCC2` gave TNAP inh no acc -6, TNAP act hi DEA 1, TNAP inh hi DEA -2 and L major viab 67*.
For CCCOc1ccccc1N/C(=N/c1nc(C)cc(C)n1)NC(=O)COc1ccc(OC)cc1 the results were TNAP inh no acc -14, TNAP act hi DEA 1, HCT116 PTEN-null 64, HCT116 bCat-KO 51, TNAP inh hi DEA -4 and L major viab 97*.
Screening CCn1cc(C(=O)NCc2ccco2)c(=O)c2cc(S(=O)(=O)N3CCc4ccccc4C3)ccc21 returned TNAP inh no acc -5, TNAP act hi DEA 1.1, HCT116 PTEN-null 65, HCT116 bCat-KO 59, TNAP inh hi DEA -6 and L major viab 97*.
CCOc1cc(-c2nc(C)c(C(C)=O)n2O)ccc1OCC(=O)Nc1ccccc1 was read as TNAP inh no acc -27, TNAP act hi DEA 1, TNAP inh hi DEA -3 and L major viab -2.
`CCOC(=O)c1c(NC(=O)Cn2ccsc2=N)sc(C)c1C` gave TNAP inh no acc 0, TNAP act hi DEA 1, TNAP inh hi DEA -1 and L major viab 23.
`CC(Sc1nc(-c2ccccc2)cs1)C(=O)Nc1ccc(Cl)cn1` (stereo unspecified) gave TNAP inh no acc -12, TNAP act hi DEA 1, HCT116 PTEN-null 81, HCT116 bCat-KO 92, TNAP inh hi DEA 1 and L major viab 22.
CCOCCCNC(=O)c1cc2c(-c3ccc(Cl)cc3)nn(C)c2s1 was read as TNAP inh no acc -16, TNAP act hi DEA 1, HCT116 PTEN-null 57, HCT116 bCat-KO 57, TNAP inh hi DEA -2 and L major viab 7.
Screening CCOC(=O)c1ccc(NC2=CC(=O)C(=O)c3ccccc32)cc1 returned TNAP inh no acc 12, TNAP act hi DEA 1, HCT116 PTEN-null 8, HCT116 bCat-KO 1.4*, TNAP inh hi DEA -2 and L major viab 100*.
For Cc1ccc(C)c(NC(=O)C(Sc2ncnc3ccccc23)c2ccccc2)c1 (stereo unspecified) the results were TNAP inh no acc -5, TNAP act hi DEA 1, HCT116 PTEN-null 1.2*, HCT116 bCat-KO 67, TNAP inh hi DEA -3 and L major viab 73*.
`CC/C(O)=C1\C(=O)CC(c2ccccc2)CC1=NCCc1c(C)[nH]c2ccc(C)cc12` (stereo unspecified) gave TNAP inh no acc -12, TNAP act hi DEA 1, HCT116 PTEN-null 77, HCT116 bCat-KO 83, TNAP inh hi DEA -2 and L major viab 73*.
`CCC(C)NCCOCCOc1ccc(F)cc1` (stereo unspecified) gave TNAP inh no acc 8, TNAP act hi DEA 1, HCT116 PTEN-null 93, HCT116 bCat-KO 94, TNAP inh hi DEA -4 and L major viab 95*.
`COc1ccc(N2CCN(c3c(S(=O)(=O)c4ccccc4)cnc4ccc(OC)cc34)CC2)cc1` gave TNAP inh no acc -14, TNAP act hi DEA 1, HCT116 PTEN-null 66, HCT116 bCat-KO 69, TNAP inh hi DEA -3 and L major viab 61*.
